Experimental data published in ChEMBL document CHEMBL3046214, “Friedelane triterpenes from Celastrus vulcanicola as photosynthetic inhibitors” (J Agric Food Chem, 2010).
Calls of active or inactive are those of the source. The rule behind the calls is not given here.

Tests used:
Spinacia oleracea [1] = assay: Inhibition of photophosphorylation in Spinacia oleracea (spinach) leaves chloroplasts by titrimetry; type: functional
In short: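 Intact spinach chloroplasts (20 μg Chl/mL) were osmotically broken in 3 mL of weakly buffered medium: 100 mM sorbitol, 10 mM KCl, 5 mM MgCl2, 0.5 mM KCN, 1 mM tricine-KOH pH 8.0, 50 μM MV and 1 mM ADP. ATP synthesis was taken from the medium alkalization rate in the linear part of illumination, calibrated by HCl back-titration, as μmol ATP (mg Chl)-1 h-1. I50 was obtained from concentration-activity plots; three replicates.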

Spinacia oleracea [2] = assay: Increase in Magnesium-transporting ATPase activity in Spinacia oleracea (spinach) leaves chloroplasts thylakoids at 3 mM
In short: (§1)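 Spinach chloroplasts were isolated in 350 mM sorbitol, 5 mM ascorbate, 20 mM MES pH 6.5, centrifuged at 3000g for 60 s, washed, and resuspended in 35 mM HEPES pH 7.6. Light-triggered Mg2+-ATPase activity of thylakoid membranes was measured as released inorganic phosphate. Ammonium chloride served as positive control.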

Spinacia oleracea [3] = assay: Increase in Magnesium-transporting ATPase activity in Spinacia oleracea (spinach) leaves chloroplasts thylakoids at 1 mM; in short: as §1
Spinacia oleracea [4] = assay: Increase in Magnesium-transporting ATPase activity in Spinacia oleracea (spinach) leaves chloroplasts thylakoids at 2 mM; in short: as §1
Lolium perenne [5] = assay: Inhibition of photosynthetic efficiency in Lolium perenne (perennial ryegrass) at 200 uM measured 24 to 72 hr post compound application; type: functional
In short: (§2)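 Greenhouse L. perenne sprayed 18 days after emergence (20 mM DMSO stock diluted into 0.05% Tween-20; vehicle-sprayed controls). Leaves dark-adapted 15 min, then excited with 3000 μmol photons m-2 s-1 red light (650 nm) from three LEDs. OJIP transients recorded at room temperature with a Handy PEA. PI(abs) and other parameters are shown on radar plots normalized to control.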

Spinacia oleracea [6] = assay: Inhibition of phosphorylating noncyclic electron transport from water to MV in Spinacia oleracea (spinach) leaves chloroplasts up to 300 uM using Clark type electrode system based method; type: functional
In short: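 Clark-electrode measurement of water-to-MV electron flow in the basal medium (sorbitol, KCl, MgCl2, 0.5 mM KCN, 50 μM MV, 15 mM tricine-KOH pH 8.0; 20 μg Chl/mL; 1 min light), with 1 mM ADP and 3 mM KH2PO4 added.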

Spinacia oleracea [7] = assay: Inhibition of basal electron transport from water to MV in Spinacia oleracea (spinach) leaves chloroplasts up to 300 uM using Clark type electrode system based method; type: functional, organism-based
Lolium perenne [8] = assay: Inhibition of photosynthetic efficiency in Lolium perenne (perennial ryegrass) at 100 uM measured 24 hr post compound application; type: functional; in short: as §2
[9] = target: Photosystem II protein D1 (Spinacia oleracea) (UniProt P69560); assay: Inhibition of uncoupled photosystem II electron transport and partial reactions in Spinacia oleracea (spinach) leaves assessed as electron transport rate from water to DCPIP at 200 uM measured per mg of chlorophyll relative to untreated control; design: scale not given: the % may be the effect or the level left
[10] = target: Photosystem II protein D1 (Spinacia oleracea) (UniProt P69560); assay: Inhibition of uncoupled photosystem II electron transport and partial reactions in Spinacia oleracea (spinach) leaves assessed as electron transport rate from water to SiMo at 50 uM measured per mg of chlorophyll relative to untreated control; design: scale not given: the % may be the effect or the level left
In short: (§3)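 Uncoupled partial PSII reaction from water to silicomolybdate, run in the PSII medium (sorbitol, KCl, MgCl2, KCN, 15 mM tricine-KOH pH 8.0, 6 mM NH4Cl, 20 μg Chl/mL, 1 min light). DCBQ/DBMIB were replaced by 200 μM SiMo plus 10 μM DCMU. Rates are in μequiv e-/h mg Chl, relative to control, three replicates.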

Lolium perenne [11] = assay: Inhibition of photosynthetic efficiency in Lolium perenne (perennial ryegrass) at 100 uM measured 48 hr post compound application; type: functional, organism-based; in short: as §2
[12] = target: Photosystem II protein D1 (Spinacia oleracea) (UniProt P69560); assay: Inhibition of uncoupled photosystem II electron transport and partial reactions in Spinacia oleracea (spinach) leaves assessed as electron transport rate from water to DCBQ at 50 uM measured per mg of chlorophyll relative to untreated control; design: scale not given: the % may be the effect or the level left
In short: (§4)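 Uncoupled PSII water-to-DCBQ rate: 3 mL of 100 mM sorbitol, 10 mM KCl, 5 mM MgCl2, 0.5 mM KCN, 15 mM tricine-KOH pH 8.0, with 100 μM DCBQ, 1 μM DBMIB, 6 mM NH4Cl and chloroplasts at 20 μg Chl/mL, illuminated 1 min. Rates are in μequiv e-/h mg Chl, percent of control, three replicates.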

[13] = target: Photosystem II protein D1 (Spinacia oleracea) (UniProt P69560); assay: Inhibition of uncoupled photosystem II electron transport and partial reactions in Spinacia oleracea (spinach) leaves assessed as electron transport rate from water to SiMo at 200 uM measured per mg of chlorophyll relative to untreated control; design: scale not given: the % may be the effect or the level left; in short: as §3
Spinacia oleracea [14] = assay: Effect on photosynthesis efficiency in Spinacia oleracea (spinach) leaves freshly lysed chloroplasts assessed as change in chlorophyll a fluorescence at 150 to 450 uM; type: functional
In short: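 Freshly lysed spinach thylakoids (20 μg Chl) were placed on filter paper with a dot-blot apparatus and dipped in 3 mL basal electron transport medium without MV, containing compound. After 5 min dark adaptation, fluorescence was excited with 3000 μmol m-2 s-1 650 nm LED light (2 s pulse) at room temperature. Wt = (Ft−F0)/(FJ−F0), difference from control used for K-band; five replicates.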

[15] = target: Photosystem II protein D1 (Spinacia oleracea) (UniProt P69560); assay: Inhibition of uncoupled photosystem II electron transport and partial reactions in Spinacia oleracea (spinach) leaves assessed as electron transport rate from water to DCPIP at 300 uM measured per mg of chlorophyll relative to untreated control; design: scale not given: the % may be the effect or the level left
[16] = target: Photosystem II protein D1 (Spinacia oleracea) (UniProt P69560); assay: Inhibition of uncoupled photosystem II electron transport and partial reactions in Spinacia oleracea (spinach) leaves assessed as electron transport rate from water to DCBQ at 200 uM measured per mg of chlorophyll relative to untreated control; design: scale not given: the % may be the effect or the level left; in short: as §4
Spinacia oleracea [17] = assay: Increase in Magnesium-transporting ATPase activity in Spinacia oleracea (spinach) leaves chloroplasts thylakoids at 100 uM; in short: as §1
Physalis ixocarpa [18] = assay: Effect on biomass production in Physalis ixocarpa assessed as plant dry weight at 200 uM measured 14 days post compound application relative to untreated control; type: functional
In short: (§5)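 Greenhouse-grown plants (pots, watered daily, 25 to 30 °C) of similar size, sprayed at 15 (P. ixocarpa) or 18 (L. perenne) days after emergence. Compound taken from a 20 mM DMSO stock into aqueous 0.05% w/v Tween-20; controls were sprayed with water containing the same DMSO and Tween-20. Plants harvested at ground level, oven-dried at 65 °C to constant weight, then weighed.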

Physalis ixocarpa [19] = assay: Inhibition of photosynthetic efficiency in Physalis ixocarpa intact leaves assessed as reduction in PI(abs) level at 200 uM measured 48 hr post compound application; type: functional
In short: (§6)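 P. ixocarpa plants sprayed 15 days after emergence (greenhouse, 25-30 °C; 20 mM DMSO stock diluted into 0.05% Tween-20; vehicle-sprayed controls). Leaves dark-adapted 15 min, then excited with 650 nm red LED light at 3000 μmol photons m-2 s-1. Chl a OJIP transients recorded with a Handy PEA at room temperature. PI(abs) is normalized to control; K-, J- and I-bands come from variable fluorescence difference curves; five replicates.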

[20] = target: Photosystem II protein D1 (Spinacia oleracea) (UniProt P69560); assay: Inhibition of uncoupled photosystem II electron transport and partial reactions in Spinacia oleracea (spinach) leaves assessed as electron transport rate from water to DCPIP at 50 uM measured per mg of chlorophyll relative to untreated control; design: scale not given: the % may be the effect or the level left
[21] = target: Photosystem II protein D1 (Spinacia oleracea) (UniProt P69560); assay: Inhibition of uncoupled photosystem II electron transport and partial reactions in Spinacia oleracea (spinach) leaves assessed as electron transport rate from water to DCBQ at 100 uM measured per mg of chlorophyll relative to untreated control; design: scale not given: the % may be the effect or the level left; in short: as §4
Lolium perenne [22] = assay: Inhibition of photosynthetic efficiency in Lolium perenne (perennial ryegrass) at 100 uM measured 72 hr post compound application; type: functional; in short: as §2
[23] = target: Photosystem II protein D1 (Spinacia oleracea) (UniProt P69560); assay: Inhibition of uncoupled photosystem II electron transport and partial reactions in Spinacia oleracea (spinach) leaves assessed as electron transport rate from water to DCBQ at 300 uM measured per mg of chlorophyll relative to untreated control; design: scale not given: the % may be the effect or the level left; in short: as §4
Physalis ixocarpa [24] = assay: Inhibition of photosynthetic efficiency in Physalis ixocarpa intact leaves assessed as reduction in PI(abs) level at 100 uM measured 72 hr post compound application; type: functional; in short: as §6
Physalis ixocarpa [25] = assay: Effect on biomass production in Physalis ixocarpa assessed as plant dry weight at 100 uM measured 14 days post compound application relative to untreated control; type: functional; in short: as §5
Physalis ixocarpa [26] = assay: Effect on photosynthetic efficiency in Physalis ixocarpa intact leaves assessed as increase in PI(abs) level at 100 uM measured 72 hr post compound application; type: functional; conditions: in the assay text read “at 200 uM” for “at 100 uM”; in short: as §6
Spinacia oleracea [27] = assay: Increase in Magnesium-transporting ATPase activity in Spinacia oleracea (spinach) leaves chloroplasts thylakoids at 300 uM; in short: as §1
Physalis ixocarpa [28] = assay: Inhibition of photosynthetic efficiency in Physalis ixocarpa intact leaves assessed as loss of K-bands at 200 uM measured 72 hr post compound application; type: functional, organism-based; in short: as §6
Spinacia oleracea [29] = assay: Inhibition of uncoupled electron transport from water to MV in Spinacia oleracea (spinach) leaves chloroplasts up to 300 uM using Clark type electrode system based method; type: functional, organism-based
In short: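 Water-to-MV electron transport measured with a Clark electrode in the basal medium (20 μg Chl/mL, 50 μM MV, 15 mM tricine-KOH pH 8.0, 1 min illumination), with 6 mM NH4Cl added as uncoupler.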

[30] = target: Photosystem II protein D1 (Spinacia oleracea) (UniProt P69560); assay: Inhibition of uncoupled photosystem II electron transport and partial reactions in Spinacia oleracea (spinach) leaves assessed as electron transport rate from water to SiMo at 300 uM measured per mg of chlorophyll relative to untreated control; design: scale not given: the % may be the effect or the level left; in short: as §3
[31] = target: Photosystem II protein D1 (Spinacia oleracea) (UniProt P69560); assay: Inhibition of uncoupled photosystem II electron transport and partial reactions in Spinacia oleracea (spinach) leaves assessed as electron transport rate from water to SiMo at 100 uM measured per mg of chlorophyll relative to untreated control; design: scale not given: the % may be the effect or the level left; in short: as §3
[32] = target: Photosystem II protein D1 (Spinacia oleracea) (UniProt P69560); assay: Inhibition of uncoupled photosystem II electron transport and partial reactions in Spinacia oleracea (spinach) leaves assessed as electron transport rate from water to DCPIP at 100 uM measured per mg of chlorophyll relative to untreated control; design: scale not given: the % may be the effect or the level left
Lolium perenne [33] = assay: Effect on biomass production in Lolium perenne (perennial ryegrass) assessed as plant dry weight at 100 uM measured 14 days post compound application relative to untreated control; type: functional; in short: as §5
Lolium perenne [34] = assay: Effect on biomass production in Lolium perenne (perennial ryegrass) assessed as plant dry weight at 200 uM measured 14 days post compound application relative to untreated control; type: functional; in short: as §5
Spinacia oleracea [35] = assay: Increase in Magnesium-transporting ATPase activity in Spinacia oleracea (spinach) leaves chloroplasts thylakoids at 200 uM; in short: as §1
Physalis ixocarpa [36] = assay: Inhibition of photosynthetic efficiency in Physalis ixocarpa intact leaves assessed as reduction in PI(abs) level at 100 uM measured 48 hr post compound application; type: functional; in short: as §6
Physalis ixocarpa [37] = assay: Inhibition of photosynthetic efficiency in Physalis ixocarpa intact leaves assessed as effect on OJIP transients at 100 uM measured 24 hr post compound application; type: functional, organism-based; in short: as §6

C[C@H]1C(=O)CC[C@@H]2[C@]1(C)CC[C@H]1[C@@]2(C)CC[C@@]2(C)[C@@H]3C[C@](C)(CO)CC[C@]3(C)CC[C@]12C
inhibition (Spinacia oleracea [1]): inactive

Cl.N
Activity (Spinacia oleracea [2]): 234% | Activity (Spinacia oleracea [3]): 128% | Activity (Spinacia oleracea [4]): 252%

C[C@H]1C(=O)CC[C@@H]2[C@]1(C)CC[C@H]1[C@@]2(C)CC[C@@]2(C)[C@@H]3CC(C)(C)CC[C@]3(CO)CC[C@]12C [CANOPHYLLOL]
inhibition (Lolium perenne [5]): inactive | inhibition (Spinacia oleracea [6]): Active | inhibition (Spinacia oleracea [7]): Active | inhibition at 100 µM (Lolium perenne [8]): 50% | Activity [9]: 95% | Activity [10]: 60% | inhibition (Lolium perenne [11]): inactive | IC50 (Spinacia oleracea [1]; read-out: I50): 124 µM | Activity [12]: 89% | Activity [13]: 10% | Activity (Spinacia oleracea [14]): Active | Activity [15]: 100% | Activity [16]: 50% | Activity (Spinacia oleracea [17]): 110% | Activity (Physalis ixocarpa [18]): 99% | inhibition at 200 µM (Physalis ixocarpa [19]): 10% | Activity [20]: 105% | Activity [21]: 68% | inhibition at 100 µM (Lolium perenne [22]): 15% | Activity [23]: 44% | inhibition at 100 µM (Physalis ixocarpa [24]): 25% | Activity (Physalis ixocarpa [25]): 81.5% | Activity (Physalis ixocarpa [26]): 10% | Activity (Spinacia oleracea [27]): 126% | inhibition (Physalis ixocarpa [28]): Active | inhibition (Spinacia oleracea [29]): Active | Activity [30]: 0% | Activity [31]: 20% | Activity [32]: 108% | Activity (Lolium perenne [33]): 117.1% | Activity (Lolium perenne [34]): 140.3% | Activity (Spinacia oleracea [35]): 116% | inhibition at 100 µM (Physalis ixocarpa [36]): 10% | inhibition (Physalis ixocarpa [37]): inactive
